Laboratory results from ChEMBL document CHEMBL1157379, “Transcriptional response of Candida parapsilosis following exposure to farnesol” (2007).
The source made the active and inactive calls. No cut-off for these calls is given here.

Columns and labels:
[1] = test system: Candida parapsilosis; assay: Cell cycle arrest in Candida parapsilosis CLIB214 assessed as accumulation at S phase at 50 uM added 4 hrs after […] growth; format: functional, organism-based
Method in brief: (§1)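 YPD culture diluted to A600 0.2 at 30°C. Farnesol added to 50 μM after 4 h. Budding cells scored by microscopy: unbudded as G1, small budded as S, large budded as G2/M. Compared with methanol controls.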

[2] = test system: Candida parapsilosis; assay: Antifungal activity against Candida parapsilosis CLIB214 assessed as growth inhibition at 50 uM added after 4 hrs of bacterial growth measured after 2 hrs; format: functional; details: Lodderomyces parapsilosis
Method in brief: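 Overnight YPD culture at 30°C diluted to A600 0.2 in YPD. Farnesol added to 50 μM final at 2, 4, 6 or 8 h of growth (A600 about 0.8 at 4 h, 2.3 at 6 h, 6 at 8 h). Growth compared with methanol controls by A600 or cell counts.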

[3] = test system: Candida parapsilosis; assay: Increase in CGD gene ortholog accession number orf19.6080 expression in Candida parapsilosis CLIB214 at 50 uM after 2 hrs by microarray based transcriptional profiling relative to control; format: functional
Method in brief: (§2)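 Strain CLIB214 grown overnight in YPD at 30°C, diluted to A600 0.2 in fresh YPD at 30°C. After 4 h (A600 0.8), farnesol (40 mM methanol stock) added to 50 μM final, or an equal methanol volume as control; cells harvested 2 h later. RNA was accepted only with a 28S/18S ratio of 1.6–2.2. Cy3/Cy5-dCTP-labelled cDNA was made from 25 μg total RNA. Hybridisation was to duplicate-spotted 68-mer oligo arrays (3,849 genes) at 42°C for about 16 h. Six individual comparisons.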

[4] = test system: Candida parapsilosis; assay: Increase in STP2 gene expression in Candida parapsilosis CLIB214 at 50 uM after 2 hrs by microarray based transcriptional profiling relative to control; format: functional
Method in brief: (§3)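 Strain grown overnight in YPD at 30°C, diluted to A600 0.2 in YPD at 30°C; farnesol (40 mM methanol stock) added at 4 h (A600 0.8), final 50 μM; methanol-only control. Cells collected 2 h later for RNA. Labelled cDNA from 25 μg total RNA (Cy3/Cy5-dCTP) hybridized to 68-mer oligo arrays at 42°C ~16 h; six individual comparisons analysed statistically.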

[5] = test system: Candida parapsilosis; assay: Increase in HAS1 gene expression in Candida parapsilosis CLIB214 at 50 uM after 2 hrs by microarray based transcriptional profiling relative to control; format: functional; method in brief: as §3
[6] = test system: Candida parapsilosis; assay: Decrease in CGD gene ortholog accession number orf19.4253 expression in Candida parapsilosis CLIB214 at 50 uM after 2 hrs by microarray based transcriptional profiling relative to control; format: functional
Method in brief: (§4)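 Cells in YPD at 30°C treated with 50 μM farnesol at 4 h, with a methanol control. RNA harvested 2 h later and kept only if 28S/18S ratio was 1.6–2.2 with no degradation. 25 μg total RNA oligo-dT primed and labeled with Cy3/Cy5-dCTP. Labeled cDNA hybridized about 16 h at 42°C to duplicate-spotted 68-mer oligo arrays. Six individual comparisons analyzed statistically.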

[7] = test system: Candida parapsilosis; assay: Increase in CGD gene ortholog accession number orf19.2446 expression in Candida parapsilosis CLIB214 at 50 uM after 2 hrs by microarray based transcriptional profiling relative to control; format: functional; method in brief: as §2
[8] = test system: Candida parapsilosis; assay: Increase in CGD gene ortholog accession number orf19.3544 expression in Candida parapsilosis CLIB214 at 50 uM after 2 hrs by microarray based transcriptional profiling relative to control; format: functional; method in brief: as §2
[9] = test system: Candida parapsilosis; assay: Increase in PXP2 gene expression in Candida parapsilosis CLIB214 at 50 uM after 2 hrs by microarray based transcriptional profiling relative to control; format: functional; method in brief: as §3
[10] = test system: Candida parapsilosis; assay: Effect on membrane lipid localization in ERG9 gene expression in Candida parapsilosis CLIB214 assessed as uniform staining at 50 uM after 1 hr by filipin staining; format: functional
Method in brief: (§5)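 Cultures grown overnight in YPD at 30°C, diluted to A600 0.2, and given farnesol to 50 μM final (methanol for controls) after 4 h of growth. Cells collected 1 h later, PBS-washed, and stained 10 min at room temperature with 100 μg ml−1 filipin in water. Scored by fluorescence microscopy (excitation 360–370 nm, emission 420–460 nm) as bud-tip versus uniform sterol staining.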

[11] = test system: Candida parapsilosis; assay: Effect on membrane lipid localization in ERG9 gene expression in Candida parapsilosis CLIB214 assessed as growing bud tip staining at 50 uM after 1 hr by filipin staining; format: functional; method in brief: as §5
[12] = test system: Candida parapsilosis; assay: Decrease in SOL1 gene expression in Candida parapsilosis CLIB214 at 50 uM after 2 hrs by microarray based transcriptional profiling relative to control; format: functional; method in brief: as §2
[13] = test system: Candida parapsilosis; assay: Cell cycle arrest in Candida parapsilosis CLIB214 assessed as accumulation at G2/M phase at 50 uM added 4 hrs after […] growth; format: functional, organism-based; method in brief: as §1
[14] = test system: Candida parapsilosis; assay: Increase in KEX2 gene expression in Candida parapsilosis CLIB214 at 50 uM after 2 hrs by microarray based transcriptional profiling relative to control; format: functional; method in brief: as §3
[15] = test system: Candida parapsilosis; assay: Antifungal activity against Candida parapsilosis CLIB214 assessed as induction of cell death at 50 uM added 4 hrs after […] growth after 2 hrs by propidium iodide staining method; format: functional
Method in brief: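 After 2 h exposure to 50 μM farnesol (methanol stock; methanol-only control), cells were washed twice in PBS and stained with propidium iodide at 10 μg ml−1 in PBS for 5 min. Dead-cell percentage was scored by fluorescence microscopy (Texas Red filter), counting at least 150 cells in each of three independent experiments.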

[16] = test system: Candida parapsilosis; assay: Increase in REG1 gene expression in Candida parapsilosis CLIB214 at 50 uM after 2 hrs by microarray based transcriptional profiling relative to control; format: functional; method in brief: as §3
[17] = test system: Candida parapsilosis; assay: Increase in CGD gene ortholog accession number orf19.7270 expression in Candida parapsilosis CLIB214 at 50 uM after 2 hrs by microarray based transcriptional profiling relative to control; format: functional; method in brief: as §2
[18] = test system: Candida parapsilosis; assay: Decrease in CGD gene ortholog accession number orf19.2308 expression in Candida parapsilosis CLIB214 at 50 uM after 2 hrs by microarray based transcriptional profiling relative to control; format: functional; method in brief: as §4
[19] = test system: Candida parapsilosis; assay: Increase in GIR2 gene expression in Candida parapsilosis CLIB214 at 50 uM after 2 hrs by microarray based transcriptional profiling relative to control; format: functional; method in brief: as §3
[20] = test system: Candida parapsilosis; assay: Antifungal activity against Candida parapsilosis CLIB214 assessed as growth inhibition in presence of 10% fetal calf serum at 37 degC; format: functional, organism-based
Method in brief: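 YPD cultures started at A600 0.2, supplemented with 10% (vol/vol) fetal calf serum, and grown at 30°C or 37°C. Farnesol added with the serum. Growth monitored by A600 or cell counting.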

[21] = test system: Candida parapsilosis; assay: Increase in CGD gene ortholog accession number orf19.7353 expression in Candida parapsilosis CLIB214 at 50 uM after 2 hrs by microarray based transcriptional profiling relative to control; format: functional; method in brief: as §2
[22] = test system: Candida parapsilosis; assay: Increase in CGD gene ortholog accession number orf19.6018 expression in Candida parapsilosis CLIB214 at 50 uM after 2 hrs by microarray based transcriptional profiling relative to control; format: functional; method in brief: as §2
[23] = test system: Candida parapsilosis; assay: Increase in ALS2 gene expression in Candida parapsilosis CLIB214 at 50 uM after 2 hrs by microarray based transcriptional profiling relative to control; format: functional; method in brief: as §2

SMILES: CC(C)=CCC/C(C)=C/CC/C(C)=C/CO [FARNESOL]
- Activity [1]: Active
- inhibition at 50 µM [2]: 88.5%
- fold change (FC) [3]: 1.52
- fold change (FC) [4]: 1.63
- fold change (FC) [5]: 1.7
- fold change (FC) [6]: 1.63
- fold change (FC) [7]: 1.59
- fold change (FC) [8]: 1.87
- fold change (FC) [9]: 2.04
- Activity [10]: 82%
- Activity [11]: 18%
- fold change (FC) [12]: 1.54
- Activity [13]: Active
- fold change (FC) [14]: 1.57
- Activity [15]: 20%
- fold change (FC) [16]: 1.56
- fold change (FC) [17]: 1.67
- fold change (FC) [18]: 1.7
- fold change (FC) [19]: 1.74
- Activity [20]: inactive
- fold change (FC) [21]: 2.14
- fold change (FC) [22]: 2.07
- fold change (FC) [23]: 1.61
